From PubChem BioAssay AID2465 (Broad Institute, 2010)
The whole screen tested about 24,000 compounds, of which fewer than 10 were called active. Cut-off read from the data, not from the text of the source: active = caspase activation above about 5.9%; inconclusive = no clear call, values can overlap the other calls; inactive = below about 2.2%. The list is a sample of the results.

Experiment: Bcl2-A1 antagonists releasing BIM, apoptosis – cell-based, luminescence, HTS, two replicates, primary screen (AID 2465)
Conditions: MEF A1-2A-BIM cells, caspase-Glo luminescence, 3 h; hits give high values; percent of clofoctol response, DMSO zero; concentration not given here
Method in brief: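 system = A1-2A-BIM-expressing MEF cells | quantity = 2500 MEF cells/well | dosing = 50 nL compound per well, pinned | schedule = overnight cell settling, then 3 h compound exposure, 37 °C | signal = luminescence from DEVD-luciferin Caspase-Glo reagent, 1:1 in 50 mM HEPES, 1 h RT | read-out = Caspase-3/7 activation, seen as rise in luminescence signal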

Caspase activation, inactive:
Cc1ccc(S(=O)(=O)N(C)C[C@@H]2Oc3ccc(NC(=O)Cc4cn(C)c5ccccc45)cc3C(=O)N([C@@H](C)CO)C[C@@H]2C)cc1 0.187%
Cc1noc(C)c1S(=O)(=O)Nc1ccc2c(c1)CC(=O)N([C@@H](C)CO)C[C@H](C)[C@H](CN(C)C(=O)Nc1cccc3ccccc13)O2 0.254%
O=C(CCCCCCC(=O)Nc1ccccc1O)N/N=C/c1ccc(CO)o1 -0.255%
COC(=O)CCCCCCC(=O)N/N=C/c1ccc2ccccc2c1O -1.41%
COc1ccc(NC(=O)N(C)C[C@H]2OCCCC[C@@H](C)Oc3ccc(NC(=O)NC4CCCCC4)cc3C(=O)N([C@@H](C)CO)C[C@H]2C)cc1 0.476%
C[C@@H]1CN([C@@H](C)CO)C(=O)c2cc(NS(=O)(=O)c3cn(C)cn3)ccc2O[C@@H]1CN(C)Cc1ccc(C(=O)Nc2ccccc2N)cc1 0.311%
C[C@H]1CN([C@@H](C)CO)C(=O)c2cc(NC(=O)C3CCCCC3)ccc2O[C@H]1CN(C)C(=O)Nc1ccccc1 0.892%
C[C@@H]1CCCCO[C@@H](CN(C)Cc2ccc(C(=O)O)cc2)[C@@H](C)CN([C@@H](C)CO)C(=O)c2cc(NC(=O)Nc3ccc(C(F)(F)F)cc3)ccc2O1 0.286%
COc1ccc(NC(=O)Nc2ccc3c(c2)C(=O)N([C@@H](C)CO)C[C@@H](C)[C@@H](CN(C)Cc2ccncc2)OCCCC[C@@H](C)O3)cc1 -1.58%
C[C@@H]1CN([C@H](C)CO)C(=O)Cc2cc(NC(=O)CCC(F)(F)F)ccc2O[C@@H]1CN(C)Cc1ccncc1 0.918%
COc1ccc(NC(=O)N(C)C[C@H]2OCCCC[C@@H](C)Oc3ccc(NC(=O)c4ccncc4)cc3C(=O)N([C@@H](C)CO)C[C@H]2C)cc1 -1.47%
COc1ccc(C(=O)Nc2cccc(-n3cc(C(=O)NO)nn3)c2)cc1 -0.373%
COc1ccc(S(=O)(=O)Nc2ccc3c(c2)C(=O)N([C@@H](C)CO)C[C@H](C)[C@H](CN(C)S(=O)(=O)c2ccc(F)cc2)OCCCC[C@@H](C)O3)cc1 0.149%
C[C@H]1CN([C@@H](C)CO)C(=O)CCCn2cc(nn2)CO[C@@H]1CN(C)S(=O)(=O)c1cccc(C#N)c1 0.238%
Cc1noc(C)c1S(=O)(=O)N(C)C[C@@H]1Oc2ccc(NC(=O)Cn3cnnn3)cc2CC(=O)N([C@@H](C)CO)C[C@H]1C -0.944%
C[C@@H]1CN([C@@H](C)CO)C(=O)Cc2cc(NC(=O)CCCCCC(=O)Nc3ccccc3N)ccc2O[C@@H]1CN(C)C(=O)NC1CCCCC1 0.875%
C[C@H]1CN([C@@H](C)CO)C(=O)Cc2cc(NS(=O)(=O)c3ccccc3)ccc2O[C@H]1CN(C)Cc1ccc(C(=O)Nc2ccccc2N)cc1 0.839%
COc1ccc(CN(C)C[C@H]2OCCCC[C@H](C)Oc3ccc(NC(=O)NC4CCCCC4)cc3C(=O)N([C@@H](C)CO)C[C@@H]2C)cc1 2.09%
CN(C)c1ccc(/C=N/NC(=O)c2cccc(C(=O)NO)c2)cc1 -7.51%
C[C@@H]1CN([C@@H](C)CO)C(=O)c2cc(NC(=O)Nc3ccc4c(c3)OCO4)ccc2O[C@@H](C)CCCCO[C@@H]1CN(C)S(=O)(=O)c1cccs1 0.598%
COc1ccc(CN(C)C[C@H]2OCCCC[C@H](C)Oc3ccc(NC(=O)c4ccccc4)cc3C(=O)N([C@@H](C)CO)C[C@@H]2C)cc1 2.67%
O=C(NO)c1cccc(C(=O)N/N=C/c2cc(Br)c(O)c(Br)c2)c1 0.169%
CC(C)NC(=O)N(C)C[C@H]1Oc2ccc(NC(=O)CCCCCC(=O)Nc3ccccc3N)cc2CC(=O)N([C@@H](C)CO)C[C@H]1C 0.899%
Cc1noc(C)c1S(=O)(=O)N(C)C[C@H]1OCc2cn(nn2)CCCC(=O)N([C@H](C)CO)C[C@H]1C -0.756%
C[C@H]1CCCCO[C@@H](CN(C)C(=O)Nc2ccccc2)[C@@H](C)CN([C@@H](C)CO)C(=O)c2cc(NC(=O)Nc3ccc(F)cc3)ccc2O1 -0.917%
Cc1ccc(S(=O)(=O)Nc2ccc3c(c2)C(=O)N([C@H](C)CO)C[C@H](C)[C@@H](CN(C)Cc2ccccc2)OCCCC[C@H](C)O3)cc1 -0.556%
C[C@H](CO)N1C[C@H](C)[C@@H](CN(C)Cc2ccc(C(=O)O)cc2)Oc2ccc(NS(=O)(=O)c3cn(C)cn3)cc2CC1=O -0.273%
C[C@@H]1CCCCO[C@@H](CN(C)C(=O)Nc2cccc3ccccc23)[C@H](C)CN([C@H](C)CO)C(=O)c2cc(NS(C)(=O)=O)ccc2O1 -0.00967%
Cc1noc(C)c1NC(=O)Nc1ccc2c(c1)C(=O)N([C@H](C)CO)C[C@@H](C)[C@@H](CN(C)Cc1ccncc1)OCCCC[C@H](C)O2 -0.749%
C[C@@H]1CN([C@@H](C)CO)C(=O)c2cc(NC(=O)Cc3ccccc3)ccc2O[C@@H]1CN(C)CC1CCCCC1 0.64%
Cc1noc(C)c1NC(=O)Nc1ccc2c(c1)C(=O)N([C@@H](C)CO)C[C@@H](C)[C@H](CN(C)C(=O)NC(C)C)O2 0.213%
C[C@@H]1CN([C@H](C)CO)C(=O)c2cc(NC(=O)CCCCCC(=O)Nc3ccccc3N)ccc2O[C@H]1CN(C)Cc1ccncc1 0.61%
C[C@@H]1CCCCO[C@H](CN(C)CC2CC2)[C@@H](C)CN([C@H](C)CO)C(=O)c2cc(NC(=O)Nc3ccc(F)cc3)ccc2O1 -0.194%
COc1ccc(S(=O)(=O)N(C)C[C@@H]2Oc3c(NC(=O)NC(C)C)cccc3C(=O)N([C@@H](C)CO)C[C@@H]2C)cc1 -0.3%
O=C(CCCCC(=O)N/N=C/c1ccc(-n2ccnc2)cc1)NO 1.09%
C[C@H](CO)N1C[C@H](C)[C@H](CN(C)C(=O)c2ccccc2)OCCCC[C@H](C)Oc2ccc(N(C)C)cc2C1=O -1.45%
